Settings in all cases: stereoisomer not certain
In one assay the target is T1, OR4Q3 (Homo sapiens) (UniProt Q8NH05).
T1 sequence (whole entry): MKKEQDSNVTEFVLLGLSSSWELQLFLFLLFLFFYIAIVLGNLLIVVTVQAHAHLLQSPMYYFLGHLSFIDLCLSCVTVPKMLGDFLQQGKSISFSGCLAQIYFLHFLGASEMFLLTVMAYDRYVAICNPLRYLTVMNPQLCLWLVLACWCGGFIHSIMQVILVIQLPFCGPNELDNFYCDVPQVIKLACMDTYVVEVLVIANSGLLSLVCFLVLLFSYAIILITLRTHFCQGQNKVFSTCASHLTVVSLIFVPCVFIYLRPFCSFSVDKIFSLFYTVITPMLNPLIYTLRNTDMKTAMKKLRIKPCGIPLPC
The gist of the method:
(§1)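 Assay methods differ from source to source, frequently being transient luciferase assays in mammalian cell lines. For each receptor–molecule pair, the label responsive (active) applies when the original authors judged the measured signal statistically different from baseline, and non-responsive (inactive) applies otherwise.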

The next assay deals with OR4Q3. The gist of the method:
as §1

For the next assay, the target named is OR4M2 (Homo sapiens) (UniProt Q8NGB6). Put shortly:
as §1

A further assay has as its target OR4M2B (Homo sapiens) (UniProt A0A0X1KG70). The gist of the method:
as §1

A further assay addresses OR4N2 (Homo sapiens) (UniProt Q8NGD1). The gist of the method: as §1
A further assay deals with OR4N4 (Homo sapiens) (UniProt Q8N0Y3). Put shortly: as §1
A further assay addresses OR4N4C (Homo sapiens) (UniProt A0A096LPK9). Put shortly:
as §1

A further assay concerns the target OR4N5 (Homo sapiens) (UniProt Q8IXE1). The gist of the method:
as §1

For a further assay, the target named is OR4P4 (Homo sapiens) (UniProt Q8NGL7). The gist of the method: as §1
A further assay has as its target OR4Q2 (Homo sapiens) (UniProt P0C623). The gist of the method: as §1
The next assay concerns the target OR4S1 (Homo sapiens) (UniProt Q8NGB4). Put shortly: as §1
For another assay, the target named is OR4S2 (Homo sapiens) (UniProt Q8NH73). The gist of the method:
as §1

The target in another assay is OR4X1 (Homo sapiens) (UniProt Q8NH49). Put shortly: as §1
The target in another assay is OR4X2 (Homo sapiens) (UniProt Q8NGF9). Put shortly:
as §1

For the next assay, the target named is OR51A2 (Homo sapiens) (UniProt Q8NGJ7). The gist of the method: as §1
The subject of a further assay is OR4M1 H277N V279L L284H. The gist of the method:
as §1

Another assay has as its system OR4N2 A57V I76T. Put shortly: as §1
For the next assay, the system named is OR4N2 R260C F279L R290H. Put shortly: as §1
The test system of a further assay is OR4N2. The gist of the method: as §1
A further assay has as its system OR4Q3 T135A. The gist of the method: as §1

The source of these data is the M2OR odorant receptor database.

Sequence of OR4M2 (Homo sapiens) (Q8NGB6 whole entry): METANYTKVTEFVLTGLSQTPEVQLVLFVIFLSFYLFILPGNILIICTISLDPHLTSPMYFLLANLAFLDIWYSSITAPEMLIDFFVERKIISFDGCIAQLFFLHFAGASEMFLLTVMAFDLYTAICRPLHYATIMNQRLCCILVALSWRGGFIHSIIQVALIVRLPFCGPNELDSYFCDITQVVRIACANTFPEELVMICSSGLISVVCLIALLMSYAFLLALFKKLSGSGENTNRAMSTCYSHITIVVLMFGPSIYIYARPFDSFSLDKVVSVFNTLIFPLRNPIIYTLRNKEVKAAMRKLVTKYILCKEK
Sequence of OR4S2 (Homo sapiens) (Q8NH73 whole entry): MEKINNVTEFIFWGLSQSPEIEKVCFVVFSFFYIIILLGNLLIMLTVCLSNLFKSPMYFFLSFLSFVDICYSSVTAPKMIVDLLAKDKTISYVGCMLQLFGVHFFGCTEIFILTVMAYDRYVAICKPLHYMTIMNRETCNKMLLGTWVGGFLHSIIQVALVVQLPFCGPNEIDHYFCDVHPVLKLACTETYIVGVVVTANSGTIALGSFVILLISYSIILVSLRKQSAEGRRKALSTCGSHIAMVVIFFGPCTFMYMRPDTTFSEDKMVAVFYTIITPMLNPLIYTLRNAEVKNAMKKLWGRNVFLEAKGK
Sequence of OR4X2 (Homo sapiens) (Q8NGF9 whole entry): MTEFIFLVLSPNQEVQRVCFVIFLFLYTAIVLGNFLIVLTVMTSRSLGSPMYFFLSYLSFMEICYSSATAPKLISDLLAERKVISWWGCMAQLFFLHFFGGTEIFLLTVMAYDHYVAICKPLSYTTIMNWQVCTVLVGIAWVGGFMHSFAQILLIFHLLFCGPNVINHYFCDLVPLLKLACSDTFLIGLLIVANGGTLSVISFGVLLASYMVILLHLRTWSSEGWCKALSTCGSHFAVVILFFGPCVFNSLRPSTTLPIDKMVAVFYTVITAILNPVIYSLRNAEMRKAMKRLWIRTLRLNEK
Sequence of OR4N5 (Homo sapiens) (Q8IXE1 whole entry): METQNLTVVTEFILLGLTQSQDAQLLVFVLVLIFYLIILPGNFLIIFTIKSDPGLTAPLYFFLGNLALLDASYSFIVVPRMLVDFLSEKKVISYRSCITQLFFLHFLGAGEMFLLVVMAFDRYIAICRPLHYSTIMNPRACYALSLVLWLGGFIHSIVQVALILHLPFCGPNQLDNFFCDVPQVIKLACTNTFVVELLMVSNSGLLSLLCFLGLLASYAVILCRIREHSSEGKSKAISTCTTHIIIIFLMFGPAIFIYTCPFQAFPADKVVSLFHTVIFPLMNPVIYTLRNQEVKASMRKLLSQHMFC
Sequence of OR4X1 (Homo sapiens) (Q8NH49 whole entry): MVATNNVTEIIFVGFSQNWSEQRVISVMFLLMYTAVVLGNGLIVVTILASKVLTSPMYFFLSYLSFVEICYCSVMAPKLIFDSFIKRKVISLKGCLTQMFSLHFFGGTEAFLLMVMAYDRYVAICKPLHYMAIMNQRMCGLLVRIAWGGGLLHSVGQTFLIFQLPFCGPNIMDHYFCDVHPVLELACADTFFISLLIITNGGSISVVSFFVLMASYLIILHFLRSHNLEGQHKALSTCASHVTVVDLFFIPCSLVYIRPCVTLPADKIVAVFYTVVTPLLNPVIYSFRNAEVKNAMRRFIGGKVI
Sequence of OR4N2 (Homo sapiens) (Q8NGD1 whole entry): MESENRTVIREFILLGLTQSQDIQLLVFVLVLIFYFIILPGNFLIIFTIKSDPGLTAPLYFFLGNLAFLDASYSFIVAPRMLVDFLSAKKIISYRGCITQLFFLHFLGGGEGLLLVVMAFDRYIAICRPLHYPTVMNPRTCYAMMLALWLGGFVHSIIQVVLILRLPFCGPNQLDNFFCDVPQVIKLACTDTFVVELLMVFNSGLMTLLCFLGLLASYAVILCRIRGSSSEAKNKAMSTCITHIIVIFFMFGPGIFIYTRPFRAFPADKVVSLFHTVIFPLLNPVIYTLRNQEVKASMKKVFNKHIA
Sequence of OR4S1 (Homo sapiens) (Q8NGB4 whole entry): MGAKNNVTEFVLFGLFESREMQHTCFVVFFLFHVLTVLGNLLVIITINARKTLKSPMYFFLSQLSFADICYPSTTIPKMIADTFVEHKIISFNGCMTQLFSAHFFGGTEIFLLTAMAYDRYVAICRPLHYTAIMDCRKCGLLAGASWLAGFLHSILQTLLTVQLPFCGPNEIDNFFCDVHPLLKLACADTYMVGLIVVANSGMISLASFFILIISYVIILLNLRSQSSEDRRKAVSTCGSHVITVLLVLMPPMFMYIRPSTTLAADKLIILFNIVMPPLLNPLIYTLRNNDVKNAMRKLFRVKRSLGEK
Sequence of OR4N4 (Homo sapiens) (Q8N0Y3 whole entry): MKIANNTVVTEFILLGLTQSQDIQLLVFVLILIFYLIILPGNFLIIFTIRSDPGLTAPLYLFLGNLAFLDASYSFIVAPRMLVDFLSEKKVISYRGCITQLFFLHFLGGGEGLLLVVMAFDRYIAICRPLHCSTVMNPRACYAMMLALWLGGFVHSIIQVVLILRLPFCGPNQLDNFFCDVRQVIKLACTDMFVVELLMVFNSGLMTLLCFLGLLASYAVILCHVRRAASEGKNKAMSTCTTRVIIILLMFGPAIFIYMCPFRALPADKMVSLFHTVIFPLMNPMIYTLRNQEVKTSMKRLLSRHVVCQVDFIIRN
Sequence of OR51A2 (Homo sapiens) (Q8NGJ7 whole entry): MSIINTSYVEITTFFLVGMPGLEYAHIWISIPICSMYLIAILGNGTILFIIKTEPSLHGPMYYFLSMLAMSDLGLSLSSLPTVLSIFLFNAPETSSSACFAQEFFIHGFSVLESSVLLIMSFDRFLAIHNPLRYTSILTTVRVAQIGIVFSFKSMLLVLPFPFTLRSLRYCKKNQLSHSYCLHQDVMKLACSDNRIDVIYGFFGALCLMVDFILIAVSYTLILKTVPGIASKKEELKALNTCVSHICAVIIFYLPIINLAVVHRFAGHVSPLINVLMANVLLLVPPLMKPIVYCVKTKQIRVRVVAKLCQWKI
Sequence of OR4P4 (Homo sapiens) (Q8NGL7 whole entry): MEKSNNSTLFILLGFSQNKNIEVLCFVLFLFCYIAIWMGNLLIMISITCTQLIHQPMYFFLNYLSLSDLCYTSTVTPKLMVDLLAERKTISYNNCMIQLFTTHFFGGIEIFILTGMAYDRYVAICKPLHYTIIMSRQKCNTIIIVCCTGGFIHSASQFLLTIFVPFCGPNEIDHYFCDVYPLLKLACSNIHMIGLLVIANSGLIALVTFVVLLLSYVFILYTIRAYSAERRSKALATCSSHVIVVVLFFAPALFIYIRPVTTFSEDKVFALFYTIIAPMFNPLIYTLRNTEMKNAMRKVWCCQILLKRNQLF
Sequence of OR4Q3 T135A (as listed by the source, stated change not applied): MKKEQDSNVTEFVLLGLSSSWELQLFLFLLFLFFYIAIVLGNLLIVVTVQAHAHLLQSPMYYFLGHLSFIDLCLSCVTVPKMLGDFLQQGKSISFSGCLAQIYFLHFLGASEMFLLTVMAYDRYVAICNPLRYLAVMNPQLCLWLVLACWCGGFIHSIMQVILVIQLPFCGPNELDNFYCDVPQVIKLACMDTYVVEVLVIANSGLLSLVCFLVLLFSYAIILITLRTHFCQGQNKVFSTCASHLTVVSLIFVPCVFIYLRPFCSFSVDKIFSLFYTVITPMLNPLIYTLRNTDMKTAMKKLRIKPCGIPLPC
Sequence of OR4Q2 (Homo sapiens) (P0C623 as listed by the source): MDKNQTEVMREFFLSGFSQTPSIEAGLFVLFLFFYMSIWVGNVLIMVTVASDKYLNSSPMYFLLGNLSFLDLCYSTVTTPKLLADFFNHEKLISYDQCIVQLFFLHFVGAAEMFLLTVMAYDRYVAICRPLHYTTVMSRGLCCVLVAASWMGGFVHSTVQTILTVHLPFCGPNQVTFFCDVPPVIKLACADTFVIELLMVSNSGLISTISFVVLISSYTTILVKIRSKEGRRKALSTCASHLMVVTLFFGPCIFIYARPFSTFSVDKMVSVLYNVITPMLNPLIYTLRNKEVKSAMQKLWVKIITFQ
Sequence of OR4N4C (Homo sapiens) (A0A096LPK9 whole entry): as the sequence (Q8N0Y3 whole entry) above, with M259I counted along it
Sequence of OR4Q3 (as listed by the source): as the sequence (as listed by the source, stated change not applied) above, with A135T, F238L counted along it
Sequence of OR4N2 (as listed by the source): as the sequence (Q8NGD1 whole entry) above, with I76T counted along it
Sequence of OR4M2B (Homo sapiens) (A0A0X1KG70 whole entry): as the sequence (Q8NGB6 whole entry) above, with G96E, F225L, M239V, R284H counted along it

In the case of `CCCCOC(=O)c1ccccc1N`, the “odorant receptor agonist call” value in the assay with OR4Q3 (Homo sapiens) is “active”. The “odorant receptor agonist call” value with OR4Q3 is “inactive”.

`Cc1c([N+](=O)[O-])c(C)c([N+](=O)[O-])c(C(C)(C)C)c1[N+](=O)[O-]`: the “odorant receptor agonist call” value in the assay with OR4M2 (Homo sapiens), with OR4M2B (Homo sapiens), in the assay with OR4N2 (Homo sapiens), in the assay with OR4N4 (Homo sapiens), with OR4N4C (Homo sapiens) and with OR4N5 (Homo sapiens) was “inactive” each time. Also, the “odorant receptor agonist call” value with OR4P4 (Homo sapiens), with OR4Q2 (Homo sapiens), with OR4Q3 (Homo sapiens), in the assay with OR4S1 (Homo sapiens), with OR4S2 (Homo sapiens) and in the assay with OR4X1 (Homo sapiens) was “inactive” each time. The “odorant receptor agonist call” value in the assay with OR4X2 (Homo sapiens) and with OR51A2 (Homo sapiens) was “inactive” each time.

For `C=CCOC(=O)Cc1ccccc1`, the “odorant receptor agonist call” value with OR4M1 H277N V279L L284H, with OR4M2 (Homo sapiens), with OR4N2 (Homo sapiens), with OR4N2 A57V I76T, in the assay on OR4N2 R260C F279L R290H and with OR4N2 was “inactive” each time. For the same molecule, the “odorant receptor agonist call” value with OR4N4 (Homo sapiens), in the assay with OR4N5 (Homo sapiens), with OR4P4 (Homo sapiens), with OR4Q3 (Homo sapiens), in the assay on OR4Q3 T135A and with OR4S1 (Homo sapiens) was “inactive” in each case. Besides, the “odorant receptor agonist call” value with OR4S2 (Homo sapiens), with OR4X1 (Homo sapiens), with OR4X2 (Homo sapiens) and with OR51A2 (Homo sapiens) was “inactive” each time.
